Experimental data from PMC2841013 (Biochemistry, 2010).
“Also recorded” adds a separate entry of the source.

Assays:
[1] = tested on: 33 representative human bZIPs; assay: Coiled-coil array, panel of human bZIPs; format: binding
[2] = tested on: JUN; assay: Coiled-coil array vs JUN; format: binding, human; conditions: BZLF1 probe 1280 nM
[3] = tested on: FOS; assay: Coiled-coil array vs FOS; format: binding, human; conditions: BZLF1 probe 1280 nM
How it was run: (§1)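 Leucine-zipper regions of human bZIPs and viral proteins were expressed in E. coli RP3098, purified denaturing via Ni-NTA then reverse-phase HPLC, and printed on aldehyde glass slides. The fluorescently labelled BZLF1 zipper was probed at 1280 nM in phosphate buffer with GdnHCl. Each measurement averaged 8 background-corrected spots and was reported as Sarray or arrayscore, −log(F/Fmax), with F as intensity minus the probe's median signal.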

[4] = tested on: CEBPA; assay: Coiled-coil array vs CEBPA; format: binding, human; conditions: BZLF1; leucine-zipper regions; probe 1280 nM
How it was run: as §1

[5] = tested on: BZLF1; assay: Coiled-coil array, BZLF1 self-association; format: binding, Epstein-Barr virus; conditions: BZLF1 leucine zipper; probe 1280 nM
[6] = tested on: CEBPA (C/EBPα); conditions: cited from earlier work
[7] = tested on: MAFB on MARE DNA; assay: Gel-shift with MAFB on MARE DNA; format: binding, human; conditions: MAFB 4 nM, HBZLZ 4, 40, 400, or 4000 nM
[8] = tested on: MAFG on MARE DNA; assay: Gel-shift with MAFG on MARE DNA; format: binding, human; conditions: MAFG 4 nM, HBZLZ 4, 40, 400, or 4000 nM
[9] = molecular target: Q9DGW5; conditions: other: circular dichroism

Question: For “BZLF1: bZIP protein encoded by Epstein-Barr virus (LLQHYREVAAAKSSENDRLRLLLKQM; fluorescently labeled when used as solution probe on the arrays (dye and site not stated); left off: His tag (from the vector pDEST17, modified versions, and the Ni-NTA purification), end not stated,)”, which “interaction with human bZIPs on array” value ([1]; BZLF1 leucine zipper, probe concentration 1280 nM, average of 8 spots) is on record?
Answer: Its value is “not to interact with any human bZIP peptides; also recorded: display almost exclusive homo-association”.

Question: And the interaction on array [2]?
Answer: The interaction on array was “not observed to interact on the arrays”.

Question: And the interaction on array [3]?
Answer: Its interaction on array is “not observed to interact on the arrays”.

Question: What about the interaction on array [4] of the same molecule?
Answer: The interaction on array was “this pairing was not observed in our array experiments”.

Question: What about the self-association on array [5] of the same molecule?
Answer: Its self-association on array is “observed to self-associate strongly”.

Question: What about the “interaction with CEBPA” value [6] of the same molecule?
Answer: Its value is “interact with many viral and cellular proteins including the human bZIP CEBPA (C/EBPα)”.

Question: Which results are given for “HBZLZ: leucine-zipper-only version of HBZ (DGYTRQLEGEVESLEAERRKLLQEKEDLMGEVNYWQGRLEAMWLQ; fluorescently labeled when used as solution probe on the arrays (dye and site not stated); left off: His tag (from the vector pDEST17, modified versions, and the Ni-NTA purification), end not stated,)”?
Answer: amount of MAFB bound to DNA [7]: The amount of MAF protein bound to DNA was decreased, though a higher concentration of HBZLZ was required. No additional complex was detected; amount of MAFG bound to DNA [8]: The amount of MAF protein bound to DNA was decreased, though a higher concentration of HBZLZ was required. No additional complex was detected

Question: Which “interaction with human bZIPs on array” value ([1]; construct with the C-terminal extension) does the source give for “BZLF1CT: BZLF1 construct with the C-terminal extension (LLQHYREVAAAKSSENDRLRLLLKQMCPSLDVDSIIPRTPDVLHEDLLNF; fluorescently labeled when used as solution probe on the arrays (dye and site not stated))” here?
Answer: Its value is “did not interact strongly with any human proteins”.

B1: MEQ bZIP domain (protein)
chain: KQKLERRRKRNRDAARRRRRKQTDYVDKLHEACEELQRANEHLRKEIRDLRTECTSLRVQLACH
Question: Which “Tm (homo-association)” value [9] does the source give for B1 here?
Answer: The value was “for MEQ was 35.2 °C”.
